A selection: hits, their analogues and other compounds. The true share with any hit is near 2.4%.
OPRM1-OPRD1 ag – OPRM1-OPRD1 heterodimerization agonism; AID 504326; 340,000 compounds, 0.3% hits; P35372+P41143; activation, % at 9.3 µM; cells, luminescence; in the data active means activation above about 18%;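 further: 0% = vehicle-treated cells and 100% = reference agonist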
HTR5A inv ag – HTR5A inverse agonism, opioid heterodimer counter-screen | AID 504634 | 340,000 compounds, 0.083% hits | HTR5A cell line, luminescence | P47898 | inhibition, % at 9.3 µM; in the data active means inhibition mostly above about 23%, no sharp cut-off; inactive means mostly below about 18%;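 further: 0% = cells with DMSO and 100% = no-cell wells with DMSO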
Target sequence (P47898 whole entry, looked up): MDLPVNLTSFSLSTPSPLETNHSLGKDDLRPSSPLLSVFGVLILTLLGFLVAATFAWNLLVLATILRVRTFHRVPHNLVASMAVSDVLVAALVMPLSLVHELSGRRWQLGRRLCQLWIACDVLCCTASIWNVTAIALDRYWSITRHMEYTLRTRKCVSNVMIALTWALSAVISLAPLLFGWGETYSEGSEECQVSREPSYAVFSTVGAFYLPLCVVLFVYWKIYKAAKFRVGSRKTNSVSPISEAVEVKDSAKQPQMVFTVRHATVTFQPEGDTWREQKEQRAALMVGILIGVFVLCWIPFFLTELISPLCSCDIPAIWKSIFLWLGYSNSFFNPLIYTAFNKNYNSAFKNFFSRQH
MC4R antagonist – blocks human MC4R cAMP signaling | MC4R-expressing cells, MTII-stimulated cAMP, LANCE TR-FRET | inhibition, % at 6.5 µM | 360,000 compounds, 0.48% hits | AID 540295;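 active means inhibition above its plate's cutoff, the mean of tested wells on that plate plus 3 SD, cut at about 29% in these data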;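 further: 0% = Melanotan II alone and 100% = Melanotan II plus saturating MCL0020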
Target sequence (P32245 whole entry, looked up): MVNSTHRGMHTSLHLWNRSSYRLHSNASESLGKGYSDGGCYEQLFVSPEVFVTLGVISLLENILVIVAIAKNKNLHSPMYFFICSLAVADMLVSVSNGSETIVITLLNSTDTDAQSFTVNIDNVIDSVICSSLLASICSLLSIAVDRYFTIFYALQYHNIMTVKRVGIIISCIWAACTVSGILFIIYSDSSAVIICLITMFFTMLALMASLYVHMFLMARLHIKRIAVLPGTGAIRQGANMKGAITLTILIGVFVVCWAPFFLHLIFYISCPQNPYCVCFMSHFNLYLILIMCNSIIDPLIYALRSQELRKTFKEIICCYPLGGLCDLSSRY
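Assay system: U2OS-MC4R stable cell line; Also added: Melanotan II; Technique: Eu-cAMP/anti-cAMP TR-FRET, emission 671 nm; Times: 30-min compound, 1-h challenge, 1-h detection, room temperature.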
MC4R barr agon – human MC4R agonism via beta-arrestin. P32245. U2OS MC4R beta-arrestin complementation, luminescence; percent of melanotan II response, DMSO zero. activation, % at 8.9 µM. 360,000 compounds, 0.98% hits;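 active means activation above a per-plate cutoff, the mean activation of sample wells on that plate plus 3 SD, cut at about 8% in these data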
HTR5A ag – HTR5A agonism, opioid heterodimer counter-screen | P47898 | HTR5A agonist assay, luminescence, cell-based | activation, % at 9.3 µM | 340,000 compounds, 0.61% hits | AID 504692; in the data active means activation mostly above about 9.5%, no sharp cut-off; inactive means mostly below about 7.6%;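 further: 0% = cells with vehicle only and 100% = reference agonist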
MOR-DOR inv ag – inverse agonists of human mu-delta opioid receptor heterodimerization | P35372+P41143 | cell-based MOR-DOR heterodimer luminescence, inverse agonism | inhibition, % at 9.3 µM | 340,000 compounds, 0.21% hits | AID 504357; in the data active means inhibition above about 22%, passing the limit was not always enough;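 further: 0% = cells with DMSO and 100% = wells without cells with DMSO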
cAMP nonselect – counter-screen for MC4R antagonists: nonselective cAMP signaling inhibitors. shares compounds with MC4R antagonist. inhibition, % at 6.5 µM. 1,600 compounds, 26% hits. parental U2OS, forskolin cAMP, LANCE TR-FRET;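 active means mean inhibition over triplicates above the low-control well mean plus 3 SD, set per campaign, cut at about 13% in these data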;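 further: signal is single emission at 671 nm which falls as cellular cAMP rises; 0% = forskolin-stimulated wells and 100% = buffer without forskolin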
MC4R cAMP antag – human MC4R cAMP antagonism confirmation | MC4R-expressing cells, MTII-stimulated cAMP, TR-FRET | shares compounds with MC4R antagonist | AID 602195 | 1,600 compounds, 27% hits | inhibition, % at 6.5 µM; in the data active means inhibition above about 29%;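 further: 0% = agonist stimulated wells alone and 100% = agonist stimulated wells plus saturating reference antagonist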
* hit, by the source's call; / = no result given.

SMILES | OPRM1-OPRD1 ag | HTR5A inv ag | MC4R antagonist | MC4R barr agon | HTR5A ag | MOR-DOR inv ag | cAMP nonselect | MC4R cAMP antag
COc1ccc(CCNC(=O)/C=C\c2ccccc2)cc1OC | -0.9 | 5.8 | 1.1 | -2.7 | -1.7 | 5.0 | / | /
Cn1c2c(c(=O)c3ccccc31)CCC(C)(C)O2 | -1.5 | 9.3 | 5.7 | -3.1 | 1.4 | 7.9 | / | /
O=C(c1ccc([N+](=O)[O-])cc1)N(Cc1ccc(Br)cc1)N1C(=O)CCCC1=O | 16.7 | -9.1 | 43.8* | 9.1* | 6.2 | -95.5 | 17.1* | 12.0
O=C(COC(=O)/C=C/c1ccco1)Nc1ncc(Cl)cc1Cl | -0.6 | -3.2 | 30.8* | -0.6 | 4.1 | 4.0 | -4.1 | -17.7
CC(=O)Nc1ccc(S(=O)(=O)N(C)CC(=O)OCC(=O)NNC(=O)c2ccccc2F)cc1 | -1.2 | 0.3 | -0.6 | -2.2 | -6.3 | 7.6 | / | /
O=C(c1cc(-c2cccc(O)c2)on1)N1CCCC1 | -2.2 | -20.1 | 31.4* | -0.8 | 7.5 | 11.9 | -0.1 | 1.0
COC(=O)c1ccccc1NC(=O)N1CCN(S(C)(=O)=O)CC1 | 0.3 | -1.3 | 30.9* | 0.4 | 0.5 | -1.5 | -0.1 | 4.8
NC(=O)c1nsc(C(=O)N(CC(=O)NC2CCCC2)c2cccc(C(F)(F)F)c2)c1N | 0.0 | 5.1 | 16.7 | -0.6 | -0.6 | -0.1 | / | /
O=C(NNc1c2ccccc2nc2ccccc12)c1ccc(Cl)cc1 | -3.9 | 3.3 | 33.0* | -0.9 | -0.9 | 17.2 | -1.9 | -23.8
CCCn1c(N)c(N(CCOC)C(=O)c2cccc(S(=O)(=O)N3CCCc4ccccc43)c2)c(=O)[nH]c1=O | -1.8 | 2.2 | -0.1 | -2.8 | 2.4 | 9.8 | / | /
COc1ccc2oc(C(=O)OCC(=O)NCc3ccc(OC)c(OC)c3)c(C)c2c1 | -0.8 | 1.6 | 2.2 | -1.4 | -0.6 | 5.0 | / | /
Cc1nn(Cc2ccc([N+](=O)[O-])cc2)c(=O)n1N(C)c1ncc(C(F)(F)F)cc1Cl | -0.7 | -23.3 | -0.5 | -1.1 | 3.1 | 3.6 | / | /
OC(COc1ccccc1)CN1CCOCC1 (stereo unspecified) | -2.5 | 22.9 | 29.8* | -1.2 | 0.7 | 11.7 | -0.1 | 1.9
O=C(NC1CCCCC1)C(c1cccnc1)N(C(=O)CCl)c1ccc(F)cc1 (stereo unspecified) | -0.9 | -28.2 | 5.3 | 7.7 | 10.5 | 5.5 | / | /
CCOC(=O)c1cnc2ccc(OCC)cc2c1N(C)Cc1ccccc1 | 9.4 | -7.1 | 30.0* | 2.6 | 0.7 | -50.0 | 0.1 | 31.4*
CCc1ccc(OCC(=O)Nc2ccc(S(=O)(=O)N3CCOCC3)cc2)cc1 | 2.0 | -31.2 | -1.8 | -0.2 | 4.1 | -10.9 | / | /
CS(=O)(=O)c1cccc(C(=O)OCC(=O)Nc2ccc3c(c2)OCO3)c1 | -2.7 | 17.1 | -2.9 | -1.3 | -3.0 | 10.7 | / | /
Cc1cc(C)nc(NS(=O)(=O)c2ccc(NS(=O)(=O)c3ccc(F)c(F)c3)cc2)n1 | / | / | 6.5 | -0.7 | / | / | / | /
CCC(C)(C)n1nnnc1C(c1cc(OC)ccc1OC)N1CCC(C(N)=O)CC1 (stereo unspecified) | 1.1 | 4.5 | 5.4 | -1.0 | -2.7 | -6.7 | / | /
Cc1ccc(-c2nnc3c(C(F)(F)F)nc4ccccc4n23)cc1 | -4.0 | -4.6 | 22.1 | -1.7 | 1.8 | 20.1 | / | /
Cc1ccc(-n2nc3cc(C)c(NC(=S)NC(=O)/C=C/c4ccco4)cc3n2)cc1 | -2.5 | -48.5 | 11.1 | 2.3 | 4.1 | 12.8 | / | /
CCOC(=O)c1sc(NC(=O)CCN2CCN(CC)CC2)c(C(=O)OCC)c1C | 2.1 | 5.9 | 42.3* | -4.5 | -2.3 | -10.8 | 6.7 | 26.2
COc1cc(OC)cc(C(=O)Nc2ccc(C(=O)Nc3ccccc3OC)cc2)c1 | -3.5 | -3.3 | -2.5 | -1.0 | 0.8 | 18.2 | / | /
Cc1nc(SCc2nc3c(O)cccc3[nH]2)c2oc3ccccc3c2n1 | -0.7 | 5.8 | -0.1 | 0.5 | -3.5 | 3.8 | / | /
CS(=O)(=O)N1CCN(c2ccccc2NC(=S)NC(=O)c2cccs2)CC1 | -5.9 | 9.7 | 29.5* | -0.5 | -1.9 | 28.9 | 0.5 | 5.8
SMILES | OPRM1-OPRD1 ag | HTR5A inv ag | MC4R antagonist | MC4R barr agon | HTR5A ag | MOR-DOR inv ag | cAMP nonselect | MC4R cAMP antag
COc1cc(S(=O)(=O)n2ccc(C)n2)ccc1Cl | -0.3 | 14.8 | 28.7* | 0.0 | 0.6 | 1.9 | 0.9 | -6.7
COc1ccccc1NCC(=O)N/N=C/C=C/c1ccccc1 | -0.6 | 0.0 | -14.7 | -1.2 | 0.0 | 3.0 | / | /
Cc1cc(C)nc(NS(=O)(=O)c2ccc(NC(=O)Cc3ccccc3)cc2)n1 | -0.7 | 13.9 | 35.0* | 1.4 | -5.3 | 3.7 | 1.8 | -12.4
N#Cc1c(N2CCN(C(=O)c3ccco3)CC2)nc(-c2ccccc2)c2c1CCCC2 | -0.8 | 0.1 | 34.3* | 2.1 | -0.1 | 4.4 | 8.1 | 43.3*
COC(=O)[C@H](Cc1c[nH]c2ccccc12)NC(=O)NCc1ccc(OC)cc1 | -2.5 | 15.3 | 36.8* | 1.5 | -4.3 | 11.3 | -4.0 | 1.0
CCOc1ccc(N2C(=O)C3C(c4ccccc4F)NN(C(=O)c4ccc(C)cc4)C3C2=O)cc1 (stereo unspecified) | 1.7 | 0.5 | 30.5* | 1.0 | -0.2 | -8.7 | -3.9 | -19.1
CCCc1nc(SCC(=O)Nc2nc3c(s2)CCCC3)c2ccccc2n1 | 5.1 | -10.5 | 35.6* | 2.2 | 5.0 | -29.2 | 10.7 | 27.0
O=C(CN1CCOCC1)Nc1nc2ccc(Br)cc2s1 | -1.1 | 0.1 | -0.9 | -2.3 | 1.8 | 5.9 | / | /
CCOC(=O)C1(CC2CC2)CCN(Cc2cc(Cl)c(O)c(OC)c2)CC1 | 5.7 | -8.4 | -2.1 | -2.2 | 0.5 | -28.6 | / | /
CCOC(=O)CSc1nc2c(sc(=S)n2-c2ccc(CC)cc2)c(=O)[nH]1 | -2.3 | -5.5 | 30.8* | 0.2 | 1.5 | 10.9 | 3.1 | -4.3
Cc1cc(C)n(-c2nc(N(c3ccccc3)c3ccccc3)nc(-n3nc(C)cc3C)n2)n1 | -2.0 | -4.6 | 61.8* | 4.3 | 0.5 | 11.4 | 2.9 | -7.0
Cc1ccc(-c2cn3cccnc3n2)cc1NC(=O)c1cccs1 | -1.4 | -8.7 | 30.0* | 1.7 | 2.4 | 7.5 | -4.9 | -15.3
COc1ccc(C2NC(C(=O)O)Cc3c2[nH]c2ccccc32)cc1CN1CCN(c2ccc(F)cc2)CC1 (stereo unspecified) | 2.5 | 4.0 | 30.2* | 0.5 | -1.4 | -13.8 | -0.1 | 3.3
N#Cc1ccc(S(=O)(=O)NCC(=O)OCC(=O)N2CCCC2=O)cc1 | -2.8 | 1.5 | 33.7* | -4.6 | -0.4 | 15.3 | 18.9* | 14.1
CCC(=O)Nc1ccc(C(=O)Cn2ncc(Cl)c(Cl)c2=O)cc1 | -2.6 | 4.3 | 28.9* | 1.2 | 7.6 | 13.1 | 21.8* | 26.4
COc1cc(C2c3cc4c(cc3OC(C)(N3CCCC3)C2C)OCO4)cc(OC)c1OC (stereo unspecified) | -3.1 | 4.0 | -24.6 | -1.4 | -1.0 | 16.2 | / | /
COc1cc(NC(=O)c2ccccc2)c(C)cc1NC(=O)CC(CC(=O)O)c1ccccc1 (stereo unspecified) | -2.1 | -16.5 | 1.5 | -1.0 | 4.4 | 10.2 | / | /
